# Measurements reported in ChEMBL document CHEMBL4196021, “Targeting G-quadruplex DNA structures in the telomere and oncogene promoter regions by benzimidazole‒carbazole ligands” (Eur J Med Chem, 2018).
# The source made the active and inactive calls. The rule behind the calls is not given here.
# Assays:
# [1] = biological target: Quadruplex DNA; experiment: Displacement of thiazole orange from human Bcl2 G-quadruplex DNA after 5 mins in presence of KCl by fluorescence assay; type: nucleic-acid assay
# How it was run: (§1)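 Thiazole orange displacement from a G4 DNA–TO complex (1 µM TO + 0.5 µM G4 DNA) in 10 mM Tris-HCl pH 7.4, 100 mM KCl, 0.1 mM EDTA. Ligand was added in increasing steps, with 5 min incubation each. Fluorescence read at ex 501/em 531 nm; % displacement = 100 − (Ft/F0 × 100). DC50 is the ligand concentration giving 50% displacement, read from plots; average of two independent experiments.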
# [2] = test system: Quadruplex DNA; experiment: Binding affinity to human c-Kit1 G-quadruplex DNA at 0.6 uM after 5 mins in presence of KCl by fluorescence spectroscopic method; type: nucleic-acid assay
# How it was run: (§2)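 Fluorescence titration at 25 °C with 0.6 µM ligand in 10 mM Tris-HCl pH 7.4, 100 mM KCl, 0.1 mM EDTA. Preformed G4 DNA was added stepwise, with 5 min incubation before each spectrum. Excitation 330 nm; emission 350–550 nm, slit 5 nm.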
# [3] = test system: Quadruplex DNA; experiment: Binding affinity to human VEGF G-quadruplex DNA assessed as change in melting temperature in presence of KCl by CD spectroscopic method; type: nucleic-acid assay
# How it was run: (§3)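 CD melting of 5 µM G4 DNA in 10 mM Tris-HCl pH 7.4, 25 mM KCl, 0.1 mM EDTA. Ligand was present during folding (heating, slow cooling). Spectra 200–400 nm over 20–96 °C in 2 °C steps, buffer blank subtracted. Tm was taken from normalized ellipticity at the positive maximum (262 nm for promoter G4s). ΔTm = ligand-bound minus DNA alone; average of two independent experiments.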
# [4] = test system: Quadruplex DNA; experiment: Binding affinity to human c-Myc G-quadruplex DNA assessed as stabilization of parallel stranded topology after 5 mins in presence of KCl by CD spectroscopic method; type: nucleic-acid assay
# How it was run: (§4)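 CD spectra of 5 µM G4 DNA in 10 mM Tris-HCl pH 7.4, 100 mM KCl, 0.1 mM EDTA, with or without ligand. Mixtures were heated 95 °C for 5 min and slowly cooled to room temperature. Recorded 200–400 nm at 25 °C, 100 nm/min, 2 s response, 1 cm cell; average of three scans.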
# [5] = test system: Quadruplex DNA; experiment: Stabilization of VEGF G-quadruplex DNA in human HeLa cells assessed as decrease in VEGF mRNA level at 5 uM after 24 hrs by RT-PCR method relative to control; type: cell-based; parameters: scale not given: the % may be the effect or the level left
# How it was run: (§5)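 HeLa cells exposed to increasing ligand concentrations (5 and 10 µM named) for 24 h, with DMSO-treated cells as control. Total RNA was extracted with TRI reagent and DNase I-treated. c-MYC and VEGF transcripts were quantified by qRT-PCR, normalized to GAPDH, and expressed as relative fold change.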
# [6] = test system: Quadruplex DNA; experiment: Binding affinity to human telomeric G-quadruplex DNA at 0.6 uM after 5 mins in presence of KCl by fluorescence spectroscopic method; type: nucleic-acid assay; how it was run: as §2
# [7] = test system: Quadruplex DNA; experiment: Induction of conformational changes in human Bcl2 G-quadruplex DNA assessed as inversion from potassium ion stabilized hybrid type mixed parallel/antiparallel G-quadruplex to stable telomere parallel-stranded G-quadruplex after 5 mins in presence of KCl by CD spectroscopic method; type: nucleic-acid assay; how it was run: as §4
# [8] = test system: Quadruplex DNA; experiment: Binding affinity to human c-Kit2 G-quadruplex DNA at 0.6 uM after 5 mins in presence of KCl by fluorescence spectroscopic method; type: nucleic-acid assay; how it was run: as §2
# [9] = test system: HeLa; experiment: Cytotoxicity against human HeLa cells assessed as reduction in cell viability after 72 hrs by MTT assay; type: functional, cell-based
# How it was run: (§6)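 HeLa and MCF7 cells in log phase were seeded for 24 h, then exposed to a range of ligand concentrations for 72 h. MTT (5 mg/ml stock) was added for 4 h, formazan dissolved in DMSO, and absorbance read at 570 nm. Three independent experiments in triplicate, mean ± SD.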
# [10] = test system: Quadruplex DNA; experiment: Binding affinity to human VEGF G-quadruplex DNA assessed as stabilization of parallel stranded topology after 5 mins in presence of KCl by CD spectroscopic method; type: nucleic-acid assay; how it was run: as §4
# [11] = biological target: Quadruplex DNA; experiment: Displacement of thiazole orange from human c-Myc G-quadruplex DNA after 5 mins in presence of KCl by fluorescence assay; type: nucleic-acid assay; how it was run: as §1
# [12] = biological target: Quadruplex DNA; experiment: Displacement of thiazole orange from human VEGF G-quadruplex DNA after 5 mins in presence of KCl by fluorescence assay; type: nucleic-acid assay; how it was run: as §1
# [13] = test system: Quadruplex DNA; experiment: Stabilization of VEGF G-quadruplex DNA in human HeLa cells assessed as decrease in VEGF mRNA level after 24 hrs by RT-PCR method; type: cell-based; how it was run: as §5
# [14] = test system: Quadruplex DNA; experiment: Binding affinity to human Bcl2 G-quadruplex DNA at 0.6 uM after 5 mins in presence of KCl by fluorescence spectroscopic method; type: nucleic-acid assay; how it was run: as §2
# [15] = test system: Quadruplex DNA; experiment: Binding affinity to human Bcl2 G-quadruplex DNA assessed as change in melting temperature in presence of KCl by CD spectroscopic method; type: nucleic-acid assay; how it was run: as §3
# [16] = test system: Quadruplex DNA; experiment: Binding affinity to human 77-mer c-Myc G-quadruplex DNA assessed as inhibition of Taq DNA polymerase-mediated DNA synthesis by measuring generation of premature chain termination products using 32P-labeled primer after 30 mins by polymerase stop assay; type: nucleic-acid assay
# How it was run: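 Template of 10 nM single-stranded 77-mer c-MYC with the G-quadruplex-forming sequence, annealed to 32P-labeled plus cold primer (15 nM) in Tris-HCl pH 7.4 with 5 mM KCl. Annealing was 95 °C for 5 min then slow cooling, with ligand added before annealing. Extension with Taq polymerase (5 mM MgCl2, 0.5 mM DTT, 0.2 mM dNTPs) ran 30 min at 48 or 40 °C. Products were resolved on 15% urea denaturing PAGE and read by phosphorimaging.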
# [17] = test system: Quadruplex DNA; experiment: Binding affinity to human c-Myc G-quadruplex DNA assessed as change in melting temperature in presence of KCl by CD spectroscopic method; type: nucleic-acid assay; how it was run: as §3
# [18] = test system: Calf thymus DNA; experiment: Displacement of thiazole orange from calf thymus duplex DNA after 5 mins in presence of KCl by fluorescence assay; type: nucleic-acid assay, Bos taurus
# [19] = test system: Quadruplex DNA; experiment: Stabilization of c-Myc G-quadruplex DNA in human HeLa cells assessed as decrease in c-Myc mRNA level after 24 hrs by RT-PCR method; type: cell-based; how it was run: as §5
# [20] = test system: MCF7; experiment: Cytotoxicity against human MCF7 cells assessed as reduction in cell viability after 72 hrs by MTT assay; type: functional, cell-based; how it was run: as §6
# [21] = test system: Quadruplex DNA; experiment: Binding affinity to human c-Myc G-quadruplex DNA at 0.6 uM after 5 mins in presence of KCl by fluorescence spectroscopic method; type: nucleic-acid assay; how it was run: as §2
# [22] = test system: Quadruplex DNA; experiment: Stabilization of c-Myc G-quadruplex DNA in human HeLa cells assessed as decrease in c-Myc mRNA level at 5 uM after 24 hrs by RT-PCR method relative to control; type: cell-based; parameters: scale not given: the % may be the effect or the level left; how it was run: as §5
# [23] = biological target: Quadruplex DNA; experiment: Displacement of thiazole orange from human c-Kit1 G-quadruplex DNA after 5 mins in presence of KCl by fluorescence assay; type: nucleic-acid assay; how it was run: as §1
# [24] = test system: Quadruplex DNA; experiment: Stabilization of VEGF G-quadruplex DNA in human HeLa cells assessed as decrease in VEGF mRNA level at 10 uM after 24 hrs by RT-PCR method relative to control; type: cell-based; parameters: scale not given: the % may be the effect or the level left; how it was run: as §5
# [25] = test system: Quadruplex DNA; experiment: Binding affinity to human c-Kit2 G-quadruplex DNA assessed as stabilization of parallel stranded topology after 5 mins in presence of KCl by CD spectroscopic method; type: nucleic-acid assay; how it was run: as §4
smiles,measurement,setting,value
CN(C)CCCCn1c2ccc(-c3nc4ccc(N5CCN(CCO)CC5)cc4[nH]3)cc2c2cc(-c3nc4ccc(N5CCN(CCO)CC5)cc4[nH]3)ccc21,DC50,[1],1390 nM
same,Activity,[2],Active
same,ΔTm,[3],11.3 °C
same,Activity,[4],Active
same,Activity,[5],44%
same,Activity,[6],Active
same,Activity,[7],Active
same,Activity,[8],Active
same,Activity,[9],Dose-dependent effect
same,IC50,[9],8290 nM
same,Activity,[10],Active
same,DC50,[11],830 nM
same,DC50,[12],780 nM
same,Activity,[13],Dose-dependent effect
same,Activity,[14],Active
same,ΔTm,[15],9.54 °C
same,Activity,[16],Dose-dependent effect
same,ΔTm,[17],7.35 °C
same,DC50,[18],6940 nM
same,Activity,[19],Dose-dependent effect
same,Activity,[20],Dose-dependent effect
same,IC50,"[20]; MCF7, 72 h",11400 nM
same,Activity,[21],Active
same,Activity,[22],49%
same,DC50,[23],860 nM
same,Activity,[24],68%
same,Activity,[25],Active
